SR-BI DiI inh: inhibitors of mouse SR-BI mediated HDL lipid uptake; Q61009; AID 488896; inhibition, % at 12.5 µM; actives 0.96% (n = 320,000); ldlA[mSR-BI] CHO cells, DiI-HDL uptake fluorescence, 3 h;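 active = mean replicate inhibition of at least 70% and a set share of replicates each scoring 70 or more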;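 note: 0% = median of neutral control wells and 100% = median of positive control wells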
GRK2 aptamer HTS: human GRK2 inhibition via aptamer displacement; P25098; AID 488847; actives 0.59% (n = 330,000); bead flow cytometry, FAM-aptamer displacement from GRK2; inhibition of aptamer binding, % at 10 µM;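 active = inhibition of aptamer binding above 40%, roughly 3 SD of noise, on plates passing a quality check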;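 note: median bead fluorescence of bound FAM aptamer so fluorescent compounds give negative values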
Rin1 Abl inh: human Rin1-Abl interaction inhibition. inhibition, % at 7.35 µM. AID 588664. actives 0.4% (n = 360,000). TR-FRET Rin1/Abl binding, biochemical. P00519+Q13671; in the data active = inhibition above about 5%, passing the limit was not always enough
SR-BI uptake up: activators of SR-BI mediated HDL lipid uptake; CHO ldlA[mSR-BI] cells, DiI-HDL uptake fluorescence, 3 h; 100 = double the neutral-control signal; activation, % at 12.5 µM; actives 0.096% (n = 320,000); AID 504775;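 active = mean replicate activation of at least 60% and every replicate at or above 60%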;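 note: 0% = median plate neutral-control signal and 100% = twice that signal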
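Material: SR-BI-overexpressing, LDLR-lacking CHO cells; schedule: compound exposure 3 h, 37 °C; reagent: DiI-labelled HDL at 10 µg/mL final; technique: bottom-read fluorescence, 550/595 nm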
* marks the source's active call; other numbers are inactive results; · = not tested or not shown. An excerpt weighted towards active compounds, which were near 1.9% of everything screened.

SMILES	SR-BI DiI inh	GRK2 aptamer HTS	Rin1 Abl inh	SR-BI uptake up
CCn1nc(C)c(/C=N/NC(=O)c2ccc3c(c2)c(C)c(C)n3Cc2ccccc2)c1C	79*	0	-2	-79
Cc1nnc(NC(=O)CSc2nccn2Cc2ccccc2)s1	-18	86*	4	18
Cc1nn(-c2ccccc2)c(N2CCCC2)c1/C=N/NC(=O)c1ccccc1O	55	3	-4	-55
COc1cc([C@H]2Oc3c(OC)cc(CCCO[C@@H]4O[C@H](CO)[C@@H](O)[C@H](O)[C@H]4O)cc3[C@@H]2CO)ccc1O	-5	3	-3	5
CCOc1cc(-c2nnc(-c3ccco3)o2)cc(OCC)c1OCC	77*	4	4	-77
Cn1cc(C(=O)N/N=C/c2c(O)ccc3ccccc23)ccc1=O	102*	2	-3	-102
O=C(N/N=C/c1cc(Cl)ccc1O)c1ccc(Br)cc1	135*	0	-1	-135
CCN(C1CCCCC1)S(=O)(=O)c1ccc(OC)c(C)c1	14	1	0	-14
CCc1c(C(=O)N/N=C/c2ccc(OCc3ccc(F)cc3)c(OC)c2)nnn1-c1nonc1N	76*	0	0	-76
CCNC(=O)CON=C1c2ccccc2-c2ccccc21	48	0	-5	-48
O=[N+]([O-])c1ccccc1N/N=C\c1ccccc1Cl	3	1	-4	-3
CC(=O)Nc1ccc(N2CCOCC2)c(S(=O)(=O)Nc2ccccc2Cl)c1	·	·	-2	·
O=C(NC(=S)N1CCN(c2ccccc2)CC1)c1ccc(S(=O)(=O)N2CCOCC2)cc1	·	3	-3	·
CC(C)N1CCC(C)(C(=O)Nc2ccccc2Oc2ccccc2)C1 (centres undefined)	·	·	1	·
CCOC(=O)c1sc(=NC(=O)c2ccc(C)cc2)n(C)c1C	-18	0	-11	18
O=C(c1ccccc1)n1c(=S)nc2ccccn21	-2	0	1	2
O=C(NNC1=C(C(=O)C(F)(F)F)CCC1)c1ccc(Cl)cc1	93*	1	-5	-93
C/C(=N\NC(=O)c1ccc(CN2CCc3ccccc3C2)cc1)c1ccccc1O	109*	6	2	-109
CC1CC(=O)c2c(cc3c(-c4c(O)cc(O)c5c(O)c6c(cc45)OC(C)CC6=O)c(O)cc(O)c3c2O)O1 (centres undefined)	117*	4	9	-117
CCOc1ccc(CCNC(=O)c2[nH]c(C)c(C(C)=O)c2CC)cc1OCC	10	0	0	-10
O=C(Nc1ccc(Oc2ccccc2)nc1)[C@H]1O[C@@H](n2ccc(=O)[nH]c2=O)[C@H](O)[C@@H]1O	·	·	-2	·
O=C(Nc1cccc(Cl)c1)c1nc[nH]c1C(=O)N1CCN(c2ccccc2)CC1	-21	0	2	21
Cc1ccc(-c2cc(C(F)F)n3ncc(C(=O)N4CCN(c5ccccn5)CC4)c3n2)cc1	78*	1	1	-77
COc1cc2ccccc2cc1C(=O)N1CCN(c2ccccc2O)CC1	38	0	-1	-38
O=C(N/N=C\c1c(O)ccc2ccccc12)c1ccc(O)cc1	94*	5	3	-94
SMILES	SR-BI DiI inh	GRK2 aptamer HTS	Rin1 Abl inh	SR-BI uptake up
O=C(Cn1nnc(-c2cccs2)n1)N1CCOCC1	-68	0	4	68*
O=C(/C=C/NNC(=O)c1ccc(Br)cc1)c1ccccc1	·	4	-3	·
COc1ccc(-c2cc(C(=O)N/N=C/c3ccc(OC)c(COCC(F)(F)C(F)F)c3)c3ccccc3n2)c(OC)c1	80*	0	-4	-80
COCC(C)N1CC(O)=C(c2nc(-c3ccc(Cl)cc3)cs2)C1=N (centres undefined)	82*	0	2	-82
Cn1c(SCc2cccc(Br)c2)nnc1-c1ccccn1	14	3	4	-14
CC1(C(=O)NS(=O)(=O)c2ccccc2C(F)(F)F)CCN1C(=O)CCC1CCCC1 (centres undefined)	·	·	5	·
COc1ccc(C(=O)NNC2=C(C(=O)C(F)(F)F)CCC2)cc1	95*	5	-2	-95
Brc1ccc(C=Nc2ccc(Nc3ccccc3)cc2)s1	-7	0	7.2*	7
COc1ccc(-c2cc(=O)c(C(=O)c3ccc(C)cc3)n[nH]2)cc1	-15	1	-1	15
CCn1c(C)cc(O)c(C(=O)Nc2cccc(Cl)c2)c1=O	5	0	4	·
C[C@H]1CCCCO[C@H](CN(C)Cc2ccc(C(=O)O)cc2)[C@@H](C)CN([C@@H](C)CO)C(=O)c2cc(NS(=O)(=O)c3cn(C)cn3)ccc2O1	·	·	-1	·
COc1ccc(CN2CCn3ncc(C(=O)Nc4cc(C)cc(C)c4)c3C2=O)cc1	74*	0	-4	-74
CC(=O)Nc1ccc(OCc2cn(CC(=O)c3ccc(O)cc3)nn2)cc1	·	·	2	·
COc1ccc(-c2cc(-c3ccccc3O)[nH]n2)cc1OC	39	0	3	-39
COc1cc(C2=NOC(C(=O)N3CCN(c4ccc(F)cc4)CC3)C2)cc(OC)c1OC (centres undefined)	79*	0	1	-79
Cn1c(SCc2ccccc2)nc2c1c(=O)[nH]c(=O)n2C	-1	4	-2	1
Clc1ccc(-c2csc(N/N=C/c3ccc4c(c3)OCO4)n2)cc1	109*	1	-1	-109
CCOC(=O)c1c2n(c3ccc(O)cc13)CCCCC2	17	0	-1	-17
Cc1ccc(-c2nc(N)sc2-c2ccc(C)cc2)cc1	73*	·	1	-73
CCCS(=O)(=O)N1CCC(C(=O)N2CCOCC2)CC1	-68	1	0	68*
CC(C)NC(=O)N(C)C[C@H]1OCCCC[C@@H](C)Oc2ccc(N(C)C)cc2C(=O)N([C@H](C)CO)C[C@@H]1C	·	·	4	·
Cc1nc(C)c(-c2nnc(-c3ccc(C(C)(C)C)cc3)o2)cc1C(=O)NN	81*	1	3	-81
COc1cc(C(=O)Oc2ccc(/C=N/NC(=O)c3ccncc3)cc2)cc(OC)c1OC	73*	0	-1	-73
COc1cc(-c2coc3c(C(=O)NCc4cccc(Cl)c4)cccc23)ccc1O	·	·	-4	·
COCCn1c(SCc2ccc(C(=O)OC)o2)nnc1-c1c[nH]c2ccccc12	-12	1	11*	12
O=C(N/N=C/c1c(O)ccc2ccccc12)c1ccc(Br)o1	124*	0	1	-124
COc1ccc(NC(=O)C2CCN(C(=O)C3CC(=O)N(c4ccc(C)cc4)C3)CC2)c(OC)c1 (centres undefined)	79*	2	2	-79
CCC(CC)c1nnc(NC(=O)CS(=O)(=O)c2ccccc2)s1	0	1	1	0
COCC(=O)Nc1nc2n(n1)C(c1ccc(Cl)cc1)CC(c1ccc(OC)cc1)N2 (centres undefined)	74*	2	3	-74
CN(C)c1ccc(C(=O)Nc2nc3c(s2)CCCC3)cc1	84*	3	0	-84

Bioassay records deposited in PubChem BioAssay by several laboratories.
